{"data": "Experimental data pooled from the literature", "RET": "Proto-oncogene tyrosine-protein kinase receptor Ret (RET, Homo sapiens, UniProt P07949)", "RET V804L": "Proto-oncogene tyrosine-protein kinase receptor Ret (RET, Homo sapiens, UniProt P07949, V804L)", "RET Y791F": "Proto-oncogene tyrosine-protein kinase receptor Ret (RET, Homo sapiens, UniProt P07949, Y791F)", "RET V804M": "Proto-oncogene tyrosine-protein kinase receptor Ret (RET, Homo sapiens, UniProt P07949, V804M)", "RET K758M": "Proto-oncogene tyrosine-protein kinase receptor Ret (RET, Homo sapiens, UniProt P07949, K758M)", "RET M918T": "Proto-oncogene tyrosine-protein kinase receptor Ret (RET, Homo sapiens, UniProt P07949, M918T)"}
{"Structure (SMILES)": "O=C1Nc2ccc(Cl)cc2C1=Cc1cc(Cl)c(O)c(Cl)c1", "target": "RET", "read-out": "cell-free assay", "concentration": "0.5 µM", "endpoint": "remaining signal", "result": "80.4%"}
{"Structure (SMILES)": "CCc1cccc(NC(=O)c2cc(-c3ccc(OC)c(S(N)(=O)=O)c3)[nH]n2)c1", "target": "RET", "read-out": "enzyme activity", "mode": "inhibitor", "method": "radiometric", "concentration": "10 µM", "endpoint": "remaining activity", "result": "92.5%"}
{"Structure (SMILES)": "N#CCCc1ccc2c(c1)-c1[nH]c3ccc([N+](=O)[O-])cc3c1CC(=O)N2", "target": "RET", "read-out": "cell-free assay", "concentration": "0.5 µM", "endpoint": "remaining signal", "result": "80.8%"}
{"Structure (SMILES)": "Cc1ccc(C(=O)NCc2ccsc2)cc1C#Cc1cn(C(C)C)c2ncnc(N)c12", "target": "RET", "read-out": "enzyme activity", "mode": "inhibitor", "concentration": "1 µM", "endpoint": "activity vs control", "result": "4%"}
{"Structure (SMILES)": "CCCOc1ccc([C@H]2[C@H](C(=O)O)[C@@H](c3ccc4c(c3)OCO4)CN2CC(=O)Nc2c(CC)cccc2CC)cc1", "target": "RET V804L", "read-out": "cell-free assay", "method": "competition with immobilised ligand", "concentration": "1 µM", "endpoint": "remaining binding", "result": "93%"}
{"Structure (SMILES)": "CC/C(=N\\NC(=O)NCc1cccc(O)c1)c1ccc(O)c(C)c1O", "target": "RET Y791F", "read-out": "enzyme activity", "mode": "inhibitor", "concentration": "0.1 µM", "endpoint": "inhibition", "result": "2.9%"}
{"Structure (SMILES)": "Cc1ccc(Nc2nccc(N(C)c3ccc4c(C)n(C)nc4c3)n2)cc1S(N)(=O)=O", "target": "RET", "read-out": "cell-free assay", "concentration": "0.5 µM", "endpoint": "remaining signal", "result": "25.7%"}
{"Structure (SMILES)": "Cc1ccc(NC(=O)Nc2ccc(Nc3cc(-n4ccnc4)nc(C)n3)cc2)c(C)c1", "target": "RET", "read-out": "enzyme activity", "mode": "inhibitor", "method": "radiometric", "concentration": "10 µM", "endpoint": "remaining activity", "result": "68.1%"}
{"Structure (SMILES)": "CCC(=O)N[C@@H]1CC[C@H](C(=O)N(C)c2ccc(-c3nc4ccccc4o3)cc2)C1", "target": "RET V804M", "read-out": "cell-free assay", "method": "competition with immobilised ligand", "concentration": "1 µM", "endpoint": "remaining binding", "result": "100%"}
{"Structure (SMILES)": "COc1cc(NC(=O)Nc2ccccc2Br)cc2sc(NC(=O)c3ccccc3)nc12", "target": "RET", "read-out": "enzyme activity", "mode": "inhibitor", "method": "radiometric", "concentration": "0.1 µM", "endpoint": "remaining activity", "result": "106%"}
{"Structure (SMILES)": "CO[C@]1(C(=O)N[C@@H](C)c2ccc(-n3cc(F)cn3)nc2)CC[C@H](c2nc(C)cc(Nc3cc(C)[nH]n3)n2)CC1", "target": "RET K758M", "read-out": "thermal stability", "method": "DSF", "concentration": "10 µM", "endpoint": "ΔTm", "result": "14.2 °C"}
{"Structure (SMILES)": "Cc1cnc(NC2CCOCC2)nc1-n1cnc(C(=O)NC(CN)c2cc(F)cc(Cl)c2)c1 (centres unmarked)", "target": "RET", "read-out": "enzyme activity", "mode": "inhibitor", "method": "radiometric", "concentration": "1 µM", "endpoint": "remaining activity", "result": "111%"}
{"Structure (SMILES)": "CC1=C(C#N)C(c2ccc3c(c2)c(NC(=O)c2ccccc2C)nn3C)C(C#N)=C(C)N1", "target": "RET V804L", "read-out": "cell-free assay", "method": "competition with immobilised ligand", "concentration": "1 µM", "endpoint": "remaining binding", "result": "100%"}
{"Structure (SMILES)": "COc1ccc(CN2C3CC2CN(c2ccc(-c4cc(OCC(C)(C)O)cn5ncc(C#N)c45)cn2)C3)cn1", "target": "RET K758M", "read-out": "thermal stability", "method": "DSF", "concentration": "10 µM", "endpoint": "ΔTm", "result": "11.9 °C"}
{"Structure (SMILES)": "Nc1ncnc2occ(-c3ccc(NC(=O)Nc4cc(C(F)(F)F)ccc4F)cc3)c12", "target": "RET V804M", "read-out": "cell-free assay", "concentration": "20 µM", "endpoint": "remaining signal", "result": "0%"}
{"Structure (SMILES)": "COC(=O)c1cccc(NC(=O)Nc2cc(C)c3nc(NC(=O)c4ccccc4)sc3c2)c1", "target": "RET", "read-out": "enzyme activity", "mode": "inhibitor", "method": "radiometric", "concentration": "0.1 µM", "endpoint": "remaining activity", "result": "109%"}
{"Structure (SMILES)": "O=C(Nc1cccnn1)N1CC(C/C=C/c2cncc(Oc3ccc(C(F)(F)F)cn3)n2)C1", "target": "RET", "read-out": "cell-free assay", "method": "competition with immobilised ligand", "concentration": "1 µM", "endpoint": "remaining binding", "result": "100%"}
{"Structure (SMILES)": "COc1cc(NC(=O)Nc2cc(OC)c3nc(NC(=O)c4ccccc4)sc3c2)cc(OC)c1", "target": "RET", "read-out": "enzyme activity", "mode": "inhibitor", "method": "radiometric", "concentration": "10 µM", "endpoint": "remaining activity", "result": "101%"}
{"Structure (SMILES)": "COc1cc(-c2cc(-c3ccc(N4CCNCC4)cc3)cnc2N)cc(OC)c1OC", "target": "RET Y791F", "read-out": "enzyme activity", "mode": "inhibitor", "concentration": "1 µM", "endpoint": "inhibition", "result": "13%"}
{"Structure (SMILES)": "Cc1nc(C2CCN(C(=O)c3ccc(OC(F)(F)F)cc3N)CC2)c2ncc(N3CCN(C)CC3)cc2n1", "target": "RET M918T", "read-out": "cell-free assay", "method": "competition with immobilised ligand", "concentration": "1 µM", "endpoint": "remaining binding", "result": "86%"}
{"Structure (SMILES)": "COc1cccc(Nc2nc(C)c(C(=O)Nc3ccc4c(c3)OCO4)s2)c1", "target": "RET", "read-out": "enzyme activity", "mode": "inhibitor", "method": "radiometric", "concentration": "0.1 µM", "endpoint": "remaining activity", "result": "129%"}
{"Structure (SMILES)": "CCCOc1ccc(OC)c(F)c1C(=O)c1ccc(C(=O)N[C@@H]2CNC[C@H]2NC(=O)c2ccc3[nH]ncc3c2)cc1", "target": "RET", "read-out": "enzyme activity", "mode": "inhibitor", "concentration": "0.5 µM", "endpoint": "remaining activity", "result": "54%"}
{"Structure (SMILES)": "CCCCN(CCCC)C(=O)CN1C[C@H](c2cc(OC)c3c(c2)OCO3)[C@@H](C(=O)O)[C@@H]1CC(C)(C)CCC", "target": "RET", "read-out": "cell-free assay", "method": "competition with immobilised ligand", "concentration": "1 µM", "endpoint": "remaining binding", "result": "100%"}
{"Structure (SMILES)": "CCN(CC)CCNC(=O)c1c(C)[nH]c(/C=C2\\C(=O)Nc3ccc(F)cc32)c1C", "target": "RET", "read-out": "cell-free assay", "concentration": "0.5 µM", "endpoint": "remaining signal", "result": "3.43%"}
{"Structure (SMILES)": "C[C@H](c1ccnc(Nc2nc3ccc(-c4cc(N(C)C)ncn4)cc3[nH]2)c1)N1CCN(C(=O)CC(F)(F)F)CC1", "target": "RET V804L", "read-out": "cell-free assay", "method": "competition with immobilised ligand", "concentration": "0.1 µM", "endpoint": "remaining binding", "result": "83%"}
{"Structure (SMILES)": "Cc1cccc(NC(=O)CNC(=O)c2ccccc2NS(=O)(=O)c2ccc3[nH]c(=O)[nH]c3c2)c1C", "target": "RET", "read-out": "enzyme activity", "mode": "inhibitor", "method": "radiometric", "concentration": "0.1 µM", "endpoint": "remaining activity", "result": "114%"}
{"Structure (SMILES)": "COCCOc1nc(-c2ccc(Cl)nc2)nc2c1CN(C(=O)c1ncn3ccccc13)CC2", "target": "RET M918T", "read-out": "cell-free assay", "method": "competition with immobilised ligand", "concentration": "0.1 µM", "endpoint": "remaining binding", "result": "90%"}
{"Structure (SMILES)": "CC(=O)OCc1cnc(C)c2oc(=Nc3ccc(F)cc3)c(C(=O)Nc3ccc4c(c3)OCO4)cc12", "target": "RET", "read-out": "enzyme activity", "mode": "inhibitor", "method": "radiometric", "concentration": "0.1 µM", "endpoint": "remaining activity", "result": "121%"}
{"Structure (SMILES)": "Cc1cc(NC(=O)c2cccc3cc(-c4cccc5[nH]nc(N)c45)ccc23)ccc1F", "target": "RET V804M", "read-out": "enzyme activity", "mode": "inhibitor", "concentration": "0.1 µM", "endpoint": "activity vs control", "result": "117%"}
